In the library only some 0.49% were active in any assay of this set; here they are far more common.
ABCB1 inh: ABCB1 efflux pump inhibitors, primary screen, cell-based, multiplex, flow cytometry, ABCG2 counter-screen; inhibition, % at 6.6 µM; ATP-dependent translocase ABCB1 (Homo sapiens), P08183; CCRF-Adr cells, JC-1 efflux; 0.067% of 190,000 active; in the data active = inhibition above about 40%;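 also: 0% = vehicle and 100% = reference inhibitor; higher value means more JC-1 retained so stronger ABCB1 efflux block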
ABCG2 block: ABCG2 efflux pump inhibitors, primary screen, multiplex with ABCB1, IgMXP3 cells, flow cytometry | Broad substrate specificity ATP-binding cassette transporter ABCG2 (Homo sapiens), Q9UNQ0 | JC-1 efflux | inhibition, % at 6.6 µM | 0.1% of 190,000 active;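 active = inhibition above 80%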;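 also: 0% = DMSO and 100% = nicardipine control wells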
Target sequence (Q9UNQ0 whole entry, looked up): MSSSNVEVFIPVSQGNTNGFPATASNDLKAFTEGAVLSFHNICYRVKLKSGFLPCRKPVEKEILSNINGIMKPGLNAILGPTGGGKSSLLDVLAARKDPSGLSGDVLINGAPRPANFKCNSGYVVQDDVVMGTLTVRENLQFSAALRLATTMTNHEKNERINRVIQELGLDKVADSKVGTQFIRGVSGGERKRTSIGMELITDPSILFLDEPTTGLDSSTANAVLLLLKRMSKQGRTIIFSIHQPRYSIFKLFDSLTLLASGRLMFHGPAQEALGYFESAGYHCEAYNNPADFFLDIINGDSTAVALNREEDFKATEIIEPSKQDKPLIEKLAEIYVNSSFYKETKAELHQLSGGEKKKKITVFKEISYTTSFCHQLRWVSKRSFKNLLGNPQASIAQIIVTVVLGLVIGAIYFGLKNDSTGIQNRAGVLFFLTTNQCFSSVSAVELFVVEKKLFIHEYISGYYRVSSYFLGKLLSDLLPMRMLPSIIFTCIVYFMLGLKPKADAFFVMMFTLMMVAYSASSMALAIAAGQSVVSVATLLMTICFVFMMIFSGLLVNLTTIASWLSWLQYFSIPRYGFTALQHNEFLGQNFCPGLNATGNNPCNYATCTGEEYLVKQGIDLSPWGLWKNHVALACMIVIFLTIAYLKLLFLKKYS
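Test system: IgMXP3 cells (ABCG2) mixed with DDAO far-red-labelled CCRF-Adr cells (ABCB1). Reagent: JC-1 transporter substrate. Compound dosing: single test compound dose, 6.6 µM final. Times: 10 min compound exposure, 25 °C. Detection: flow cytometry of retained JC-1 fluorescence. Read-out basis: efflux inhibition in percent versus controls. Controls: nicardipine and DMSO wells.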
HSV augment: enhancers of HSV replication in host cells, fold increase, host cell viability; HSV replication augmentation in cells; maximum fold increase; 0.005% of 220,000 active; in the data active = maximum fold increase above about 1.5; tested in PC3 cells
Efa HMGR inh: inhibitors of E. faecalis class II HMGR, primary screen, biochemical, Enterococcus faecalis; HMG-CoA reductase (Enterococcus faecalis, mvaE); inhibition, % at 10 µM; 0.41% of 190,000 active; AID 1066, 2008; purified E. faecalis HMGR, NADPH absorbance 340 nm kinetic;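 active = inhibition above a set limit, the median over all tested compounds plus 3 SD, cut at about 9.5% in these data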;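 also: enzyme runs in reverse so mevalonate oxidation gives rising NADPH absorbance; 0% = complete reaction with DMSO and 100% = background rate lacking mevalonate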
Active calls of the source: *; i = inactive; · = no result shown; + = active, no number.

SMILES | ABCB1 inh | ABCG2 block | HSV augment | Efa HMGR inh
COc1ccc(N=c2ssnc2Cl)cc1 | -1 | -4 | i | 16*
Cc1cc(-c2ccco2)c(C#N)c2nc3ccccc3n12 | 0 | 5 | i | 2
CCN1/C(=C/c2ccc3cc(C)ccc3[n+]2CC)Sc2ccccc21 | · | + | · | -7
O=S(=O)(c1cccs1)N1CCN(c2ccc(O)cc2)CC1 | · | · | i | ·
Cc1ccccc1C(=O)c1cccn1CC(=O)NC(C)c1ccc2c(c1)OCCO2 (centres undefined) | 1 | 4 | i | 12*
Cc1ccc2c(c1)C1C=CCC1C(C(=O)O)N2 (centres undefined) | -2 | -4 | i | 3
COc1cc(S(=O)(=O)Nc2ccccc2C)ccc1NC(=O)c1ccncc1 | 0 | 1 | i | 16*
COc1ccc(CN2C(=O)c3ccccc3C2=O)cc1C(=O)OC(C)C(=O)NC(N)=O (centres undefined) | 2 | 3 | i | -1
CCOC(=O)c1c(N)sc(C(=O)OCCOC)c1C | 0 | 10 | i | 13*
COc1cc2c(cc1OC)CN(C(=S)Nc1c(C)cccc1C)CC2 | 1 | 0 | i | -1
O=C(Cn1nnc2ccccc21)OCC(=O)c1ccc(F)cc1 | · | · | i | ·
CC(=O)N1CCN(c2ccccc2NC(=O)COc2ccc(Br)cc2)CC1 | 2 | 0 | i | 13*
Cc1cc(C(=O)COC(=O)c2ccc(Br)o2)c(C)n1C | 1 | 3 | i | -2
CC(=O)c1ccccc1OC(=O)CCN1C(=O)c2ccccc2C1=O | 0 | 3 | i | 13*
Cc1cc([N+](=O)[O-])ccc1NC(=O)C[n+]1ccc(N(C)C)cc1 | 2 | 2 | i | -4
Cc1ccc(C(=O)NCC(=O)Nc2cccc(C(F)(F)F)c2)cc1 | 0 | 18 | i | -6
CCCc1nn(C)c2c(=O)[nH]c(-c3cc(S(=O)(=O)Nc4ccc(NC(C)=O)cc4)ccc3OCC)nc12 | · | · | i | ·
CCOC(=O)c1oc2ccc(CNCCO)c(Cl)c2c1C | 1 | 3 | i | 10*
CC1=Nc2ccccc2/C1=C\c1nc(-c2ccccc2)oc1O | 1 | 2 | i | 1
Cc1ccc([N+](=O)[O-])cc1NC(=O)C[n+]1ccccc1 | 0 | 1 | i | 13*
OCCC1CN(Cc2cnc(-c3cccc4ccccc34)nc2)CCN1C1CCCCC1 (centres undefined) | 0 | 0 | i | -1
Cc1ccc(N(C(=O)c2ccc(S(=O)(=O)N3CCOCC3)cc2)C2C=CS(=O)(=O)C2)cc1 (centres undefined) | 1 | 5 | i | 1
CCCCOC(=O)c1nc[nH]c1C(=O)OCCCC | 0 | -1 | i | 19*
CCN(CCNCC(O)COCc1ccc(Cl)cc1)c1cccc(C)c1 (centres undefined) | 1 | 0 | i | 31*
CCn1c(SCC(=O)Nc2ccc(C)cc2)nnc1-c1ccc(O)cc1 | 0 | 9 | i | -1
SMILES | ABCB1 inh | ABCG2 block | HSV augment | Efa HMGR inh
Cc1cc(C(=O)COc2ccc(F)cc2Br)c(C)n1C | 0 | 3 | i | 9.6*
Brc1ccc(CSc2nnc3ccccn23)cc1 | 0 | 3 | i | 15*
O=C1CSC(c2ccccc2[N+](=O)[O-])N1c1cccc(F)c1 (centres undefined) | 1 | 7 | i | -3
CCC(Sc1ccc2nnc(-c3cccnc3)n2n1)C(=O)OC (centres undefined) | 1 | 2 | i | 9.6*
COc1cccc(C(=O)Oc2cc3c4c(c2)C(C)=CC(C)(C)N4C(=O)C3=O)c1 | 3 | 14 | i | -7
Cc1ccccc1C(=O)OCCN(C)Cc1ccccc1 | 1 | 4 | i | 2
Cc1ccc(S(=O)(=O)N2CCCCC2)cc1NC(=S)NC(=O)c1ccco1 | · | · | i | ·
COc1cc(/C=C\C(=O)NCc2ccc3c(c2)cc(C)n3C)cc(OC)c1OC | 2 | 10 | i | -4
Cc1ccc(-c2nnc(SCC(=O)Nc3cccc(C(=O)N4CCOCC4)c3)n2C)cc1 | 1 | 2 | i | 2
CCC(C)N=C1Sc2nc3ccc(C)cc3cc2CN1CCOC (centres undefined) | 1 | 4 | i | 9.6*
COc1ccc(S(=O)(=O)N[C@H](C(=O)O)C(C)C)cc1 | 54* | -1 | i | -2
CCOC(=O)NC(=O)/C(C#N)=C(/C)N(C)C | 0 | 5 | i | -1
O=C(c1ccc2c(c1)OCO2)C1CCCN(Cc2ccc3nsnc3c2)C1 (centres undefined) | 0 | 0 | i | 11*
Cc1cc(C)c(C#N)c(SCC(=O)c2cc(C)n(CCc3ccccc3)c2C)n1 | 1 | 5 | i | 1
O=C(O)C1Nc2c(O)cc(Cl)c([N+](=O)[O-])c2C2C=CCC12 (centres undefined) | -1 | -1 | i | 13*
CCN(CC)N=Nc1ccc(S(N)(=O)=O)cc1 | 0 | 1 | i | 10*
CC(=O)c1ccccc1OC(=O)CCN1C(=O)C2C3C=CC(C4CC34)C2C1=O (centres undefined) | 1 | 6 | i | -3
COCCNC(=O)CCc1nnc(C2(c3ccc(Cl)cc3)CCC2)o1 | -2 | -1 | i | 13*
CCOC(=O)/C(C#N)=C1/C(=O)N(Cc2ccccc2)c2ccccc21 | 0 | 2 | i | 15*
NC(N)=Nc1nc2ccc(Cl)cc2c(=O)[nH]1 | 1 | 5 | i | -8
CNc1nc(-c2ccccc2)nc(-c2ccc(OC)cc2)c1C#N | 0 | 0 | i | 13*
COc1ccc(NC(=O)CC2CCCC2)cc1S(=O)(=O)N1CCCCC1 | 0 | 2 | i | 2
CN(C)N=Nc1ccc(S(N)(=O)=O)cc1 | 0 | 1 | i | -4
CCN(CC)Cc1c(C(=O)N2CCc3ccccc3C2)nc2ccc(Cl)cn12 | 1 | 1 | i | 17*
CC(C)(CO)CNC(=O)CCc1nnc(C2(c3ccc(Cl)cc3)CCC2)o1 | -3 | -3 | i | -2
CC(=O)N(C)c1nc(N)n(-c2ccccc2)n1 | 0 | 0 | i | 16*
CN(Cc1ccc(F)cc1)C(=O)c1ccc2c(c1)NC(=O)CS2 | 0 | 2 | i | 12*
O=C1CCCC2=C1C(c1ccccc1)CC(=O)N2c1ccc(F)cc1F (centres undefined) | 0 | 1 | i | 12*
CCN(C)Cc1c(C(=O)N2CCc3ccccc3C2)nc2ccc(Cl)cn12 | 0 | 3 | i | -8

Screening data as filed in PubChem.
